Assay [1] deals with L1210. Put plainly: Antitumor activity in mice with intraperitoneal implanted L1210 lymphoid leukemia at the dose 50 mg/kg/day x 5 was determined as weight change (g/mouse) on 8th day. Type of assay: functional. In outline:
(§1)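 C3D2F1/J female mice (C3H/HeJ × DBA/2J), groups of six to eight, average 25 g, inoculated ip with 1 × 10^6 L1210 ascites cells taken from DBA/2Ha donor mice carrying 3-5 day tumors. Compound dissolved in 0.154 N NaOH, then neutralized with 0.154 N HCl to give 0.9% NaCl. Given ip daily for 5 consecutive days starting 24 h after implantation. Body weight change per mouse recorded on day 8.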

The subject of assay [2] is L1210. Put plainly: Antitumor activity in the mice with intraperitoneal implanted L1210 lymphoid leukemia at the dose 50 mg/kg/day x 5 was determined as Survival time in days; Range is 14-17 days. The class given is functional, Mus musculus. In outline:
(§2)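 Female C3D2F1/J mice (C3H/HeJ × DBA/2J), groups of six to eight, average weight 25 g. Each mouse got 1 × 10^6 L1210 ascites cells ip, taken from DBA/2Ha donor mice bearing 3-5 day tumors. Compound was dissolved in 0.154 N NaOH and neutralized with 0.154 N HCl (final 0.9% NaCl). Dosed ip daily ×5, starting 24 h after implant. Recorded body weight change on day 8, survival range, median survival and 30-day survivors. ILS = (T/C − 1) × 100.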

For assay [3], the system named is L1210. The assay is described as follows: Antitumor activity in the mice with intraperitoneal implanted L1210 lymphoid leukemia at the dose 25 mg/kg/day x 5 was determined as percentage increase in the life span as compared with control tumor bearers. Type of assay: functional. Particulars: Mus musculus, L1210, ip. In outline:
as §2

The test system of assay [4] is L1210. Put plainly: Antitumor activity in the mice with intraperitoneal implanted L1210 lymphoid leukemia at the dose of 100 mg/kg/day x 5 was determined as mean survival of treated group compared to untreated; 7/11. The class given is functional, Mus musculus. In outline: (§3)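 C3D2F1/J female mice (C3H/HeJ female × DBA/2J male), groups of six to eight, average weight 25 g. Inoculated ip with 1 × 10^6 L1210 ascites cells taken from DBA/2Ha donor mice bearing 3-5 day old tumors. Compounds were dissolved in 0.154 N NaOH, neutralized with 0.154 N HCl (final 0.9% NaCl), and given ip daily for 5 days from 24 h post-implant. Median survival T/C; ILS = (T/C − 1) × 100; 30-day survivors counted.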

In assay [5] the test system is L1210. The assay is described as follows: Antitumor activity in the mice with intraperitoneal implanted L1210 lymphoid leukemia at the dose of 25 mg/kg/day x 5 was determined as mean survival of treated group compared to untreated; 14/8.5. Type of assay: functional, Mus musculus. In outline: as §3
The test system of assay [6] is L1210. The assay is described as follows: Antitumor activity in mice with intraperitoneal implanted L1210 lymphoid leukemia at the dose 25 mg/kg/day x 5 was determined as weight change (g/mouse) on 8th day. Type of assay: functional. A digest of the protocol:
as §1

Assay [7] has as its system L1210. Put plainly: Antitumor activity in the mice with intraperitoneal implanted L1210 lymphoid leukemia at the dose 75 mg/kg/day x 5 was determined as Survival time in days; Range is 14-18 days. The class given is functional, Mus musculus. A digest of the protocol: as §3
Assay [8] has as its system L1210. Put plainly: Antitumor activity in the mice with intraperitoneal implanted L1210 lymphoid leukemia at the dose 25 mg/kg/day x 5 was determined as Survival time in days; Range is 12-18 days. Type of assay: functional, Mus musculus. In outline: as §2
Assay [9] concerns L1210. The assay is described as follows: In Vitro evaluation for the antiproliferative activity by observing the growth inhibition of L1210 lymphoid leukemia cells in culture at 72 hour. Type of assay: functional, Mus musculus. In outline: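 Growth of L1210 lymphoid leukemia cells in culture measured by Trypan blue exclusion of viable cells after 72 h of drug exposure. ED50 is the concentration giving 50% growth inhibition. In some runs the compound was first preincubated in medium at 37 °C for 24 or 48 h before the assay.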

The test system of assay [10] is L1210. Put plainly: Antitumor activity in the mice with intraperitoneal implanted L1210 lymphoid leukemia at the dose 100 mg/kg/day x 5 was determined as Survival time in days; Range is 7-8 days. The class given is functional, Mus musculus. A digest of the protocol:
as §2

Assay [11] has as its system L1210. The assay is described as follows: Antitumor activity in the mice with intraperitoneal implanted L1210 lymphoid leukemia at the dose 50 mg/kg/day x 5 was determined and number of animals survived on 30 th day were reported; 0/8. Type of assay: functional, Mus musculus. A digest of the protocol: as §2
For assay [12], the system named is L1210. Put plainly: Antitumor activity in the mice with intraperitoneal implanted L1210 lymphoid leukemia at the dose of 50 mg/kg/day x 5 was determined as mean survival of treated group compared to untreated; 16/9.5. The class given is functional, Mus musculus. A digest of the protocol: as §3
For assay [13], the system named is L1210. The assay is described as follows: Antitumor activity in the mice with intraperitoneal implanted L1210 lymphoid leukemia at the dose 100 mg/kg/day x 5 was determined as percentage increase in the life span as compared with control tumor bearers. The class given is functional. Particulars: Mus musculus, L1210, ip. A digest of the protocol: as §2
Assay [14] concerns L1210. The assay is described as follows: Antitumor activity in the mice with intraperitoneal implanted L1210 lymphoid leukemia at the dose 75 mg/kg/day x 5 was determined as percentage increase in the life span as compared with control tumor bearers. Particulars: Mus musculus, L1210, ip. Type of assay: functional. A digest of the protocol:
as §3

Assay [15] relates to L1210. The assay is described as follows: Antitumor activity in mice with intraperitoneal implanted L1210 lymphoid leukemia at the dose 75 mg/kg/day x 5 was determined as weight change (g/mouse) on 8th day. Type of assay: functional. A digest of the protocol: as §1
Assay [16] deals with L1210. Put plainly: Antitumor activity in the mice with intraperitoneal implanted L1210 lymphoid leukemia at the dose 100 mg/kg/day x 5 was determined and number of animals survived on 30 th day were reported; 0/6. Type of assay: functional, Mus musculus. A digest of the protocol:
as §2

The test system of assay [17] is L1210. Put plainly: Antitumor activity in the mice with intraperitoneal implanted L1210 lymphoid leukemia at the dose 25 mg/kg/day x 5 was determined and number of animals survived on 30 th day were reported; 0/8. Type of assay: functional, Mus musculus. A digest of the protocol: as §2
For assay [18], the system named is L1210. The assay is described as follows: Antitumor activity in the mice with intraperitoneal implanted L1210 lymphoid leukemia at the dose 75 mg/kg/day x 5 was determined and number of animals survived on 30 th day were reported; 0/8. The class given is functional, Mus musculus. A digest of the protocol: as §3
Assay [19] relates to L1210. Put plainly: Antitumor activity in the mice with intraperitoneal implanted L1210 lymphoid leukemia at the dose 50 mg/kg/day x 5 was determined as percentage increase in the life span as compared with control tumor bearers. Type of assay: functional. Particulars: Mus musculus, L1210, ip. In outline: as §3
Assay [20] relates to L1210. The assay is described as follows: Antitumor activity in the mice with intraperitoneal implanted L1210 lymphoid leukemia at the dose of 75 mg/kg/day x 5 was determined as mean survival of treated group compared to untreated; 17.5/9.5. The class given is functional, Mus musculus.

As for `C[C@]12CCC(=O)C=C1CC[C@H]1[C@@H]3CC[C@](O)(C(=O)COP(=O)(O)OC[C@H]4O[C@@H](n5ccc(N)nc5=O)[C@@H](O)[C@@H]4O)[C@@]3(C)C[C@H](O)[C@@]12F`, the Weight change in the assay with L1210 [1] was 0.39 g mouse-1; in the assay with L1210 [6], -1.09 g mouse-1; with L1210 [15], 0.52 g mouse-1. Moreover, the Survival time stood at 14 days in the assay on L1210 [2]; 14 days in the assay on L1210 [7]; 12 days in the assay with L1210 [8]; 7 days with L1210 [10]; 17.5 days with L1210 [20]. The ILS at 25 mg/kg/day with L1210 [3] came out at 65%. The T/C in the assay with L1210 [4] is given as 7; in the assay on L1210 [5], 14; with L1210 [12], 16. Moreover, in the assay on L1210 [9], the “ED 50” value turned out to be 80 nM. The Survivors in the assay on L1210 [11], in the assay with L1210 [16], with L1210 [17] and in the assay with L1210 [18] was 0 throughout. Besides, the ILS at 100 mg/kg/day in the assay with L1210 [13] is -36%. Moreover, the ILS at 75 mg/kg/day in the assay with L1210 [14] came out at 84%. In addition, in the assay on L1210 [19], the ILS at 50 mg/kg/day is 68%.

For the origin of these results see ChEMBL document CHEMBL1121364, “Nucleoside conjugates as potential antitumor agents. 3. Synthesis and antitumor activity of 1-(beta-D-arabinofuranosyl)cytosine conjugates of corticosteroids” (1980).
